Measurements published in ChEMBL document CHEMBL4041508, “Synthesis and biological evaluation of chemical tools for the study of Dolichol Linked Oligosaccharide Diphosphatase (DLODP)” (Eur J Med Chem, 2017).
pIC50: −log10 of the molar value. Active and inactive are the calls of the source. The rule behind the calls is not given here.

Assays:
Homo sapiens [1] = species on record: Homo sapiens; experiment: Inhibition of DLODP in human HepG2 microsomal membrane assessed as reduction in [3H]OSP production at 50 mM using Glc3-0[3H]Man9-5GlcNAc2-PP-dolichol as substrate at pH 5.5 measured after 20 to 60 mins by scintillation counting; assay type: cell membranes
Homo sapiens [2] = species on record: Homo sapiens; experiment: Inhibition of DLODP in human HepG2 microsomal membrane assessed as reduction in [3H]OSP production at 3 mM using Glc3-0[3H]Man9-5GlcNAc2-PP-dolichol as substrate at pH 5.5 measured after 20 to 60 mins by scintillation counting; assay type: cell membranes
[3] = Inhibition of DLODP in human HepG2 microsomal membrane assessed as reduction in [3H]OSP production using Glc3-0[3H]Man9-5GlcNAc2-PP-dolichol as substrate at pH 5.5 measured after 20 to 60 mins by scintillation counting; assay type: cell membranes
Homo sapiens [4] = species on record: Homo sapiens; experiment: Inhibition of DLODP in human HepG2 microsomes assessed as reduction in neutral oligosaccharide production at low concentration using Glc3-0[3H]Man9-5GlcNAc2-PP-dolichol as substrate measured after 20 to 60 mins by scintillation counting
How it was run: (§1)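 Cells grown in RPMI 1640 with 10% fetal calf serum and 1% penicillin/streptomycin, plus 1% non-essential amino acids for Caco-2 TC7, for 8 days before total membrane preparation. Assay uses 20 µg membrane protein in standard mix (100 mM MES pH 5.5, 1 mM CoCl2, 0.1% NP-40) with added inhibitor, 37 °C. Radioactivity in OSP and neutral oligosaccharides separated by ion exchange, counted by scintillation.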

Homo sapiens [5] = species on record: Homo sapiens; experiment: Inhibition of DLODP in human HepG2 microsomes assessed as reduction in OSP production at higher concentration using Glc3-0[3H]Man9-5GlcNAc2-PP-dolichol as substrate measured after 20 to 60 mins by scintillation counting; how it was run: as §1
Homo sapiens [6] = species on record: Homo sapiens; experiment: Inhibition of DLODP in human Caco2 microsomes assessed as reduction in neutral oligosaccharide production at low concentration using Glc3-0[3H]Man9-5GlcNAc2-PP-dolichol as substrate measured after 20 to 60 mins by scintillation counting; how it was run: as §1
Homo sapiens [7] = species on record: Homo sapiens; experiment: Inhibition of DLODP in human Caco2 microsomes assessed as reduction in OSP production at higher concentration using Glc3-0[3H]Man9-5GlcNAc2-PP-dolichol as substrate measured after 20 to 60 mins by scintillation counting; how it was run: as §1

| Compound | inhibition (Homo sapiens [1]) | pIC50 [3] | other results |
| --- | --- | --- | --- |
| CO[C@@H]1O[C@H](CO)[C@@H](O)[C@H](O)[C@@H]1O | 10% | – | – |
| CC(=O)N[C@H]1[C@@H](O[P@@](=O)(O)O[P@@](=O)(O)OC[C@H]2O[C@@H](n3ccc(=O)[nH]c3=O)[C@H](O)[C@@H]2O)O[C@H](CO)[C@@H](O)[C@@H]1O | – | – | inhibition (Homo sapiens [2]): inactive |
| CC(C)=CCC/C(C)=C/CC/C(C)=C/CC/C(C)=C/CC/C(C)=C/CC/C(C)=C/CC/C(C)=C/CC/C(C)=C/CC/C(C)=C/COP(=O)(O)OP(=O)(O)O | – | 5.33 | – |
| CC(C)O | Active | – | – |
| CC(=O)N[C@@H]1[C@@H](O)[C@H](O[C@@H]2O[C@H](CO)[C@H](O)[C@H](O)[C@H]2O)[C@@H](CO)O[C@@H]1O | inactive | – | – |
| CC(C)=CCC[C@H](C)CCOP(=O)(O)CP(=O)(O)O | – | 3.15 | – |
| CC(=O)N[C@@H]1[C@@H](O)[C@H](O)[C@@H](CO)O[C@@H]1O | inactive | – | – |
| O=[N+]([O-])c1ccc(OP(=O)(O)O)cc1 [p-NITROPHENYLPHOSPHATE] | – | 2.38 | – |
| CCCOP(=O)(O)O | – | – | inhibition (Homo sapiens [2]): inactive |
| OC[C@H]1OC(O)[C@@H](O)[C@@H](O)[C@@H]1O (stereo not given in full) | inactive | – | – |
| O=[N+]([O-])c1ccc(OP(=O)(O)Oc2ccc([N+](=O)[O-])cc2)cc1 | – | 2.92 | – |
| CC(=O)N[C@H]1[C@@H](OP(=O)(O)O)O[C@H](CO)[C@@H](O)[C@@H]1O | – | < 2.52 | inhibition (Homo sapiens [4]): Active; inhibition (Homo sapiens [5]): Active; inhibition (Homo sapiens [6]): Active; inhibition (Homo sapiens [7]): Active |
| CO[C@H]1O[C@H](CO)[C@@H](O)[C@H](O)[C@@H]1O | inactive | – | – |
| CC(=O)N[C@@H]1[C@@H](O)[C@H](O[C@@H]2O[C@H](CO)[C@@H](O)[C@H](O)[C@@H]2O)[C@@H](CO)O[C@@H]1O | 30% | – | – |
| O=P(O)(O)CP(=O)(O)O | – | – | inhibition (Homo sapiens [2]): inactive |
| CC(=O)N[C@@H]1[C@@H](O)[C@H](O[C@@H]2O[C@H](CO)[C@@H](O)[C@H](O)[C@H]2NC(C)=O)[C@@H](CO)O[C@@H]1O | < 10% | – | – |
